UHRF1 MBD2 ctr – UHRF1 methylated DNA binding inhibitors, primary screen, counter-screen for MBD2 inhibitor project, biochemical, TR-FRET, human UHRF1, single concentration | E3 ubiquitin-protein ligase UHRF1 (Homo sapiens), Q96T88 | UHRF1 binding to methylated oligo | inhibition, % at 4.4 µM | 370,000 tested, 0.75% active | AID 687016, 2013; in the data active means inhibition above about 21%;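 further: UHRF1 SRA domain binding a hemimethylated CpG hairpin DNA probe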
MBD2 inh – inhibitors of MBD2 binding to methylated DNA, primary screen, biochemical, TR-FRET, DNA-binding domain, human | Methyl-CpG-binding domain protein 2 (Homo sapiens), Q9UBB5 | MBD2 binding to methylated oligonucleotide | inhibition, % at 4.4 µM | 370,000 tested, 0.31% active | AID 686964, 2013; in the data active means inhibition above about 13%
ATG4B inhibitor – ATG4B protease inhibitors, primary screen, biochemical, fluorescence, uHTS | 340,000 tested, 0.51% active | Cysteine protease ATG4B (Homo sapiens), Q9Y4P1 | ATG4B cleavage of LC3-PLA2, NBD-HPC fluorescence, 1 h | inhibition, % at 8.33 µM; in the data active means inhibition above about 40%
CSN deneddyl inh – inhibitors of CSN-mediated cullin deneddylation, primary screen, biochemical, fluorescence polarization, uHTS; Purified CSN, SCF-Nedd8-OG deneddylation; 360,000 tested, 0.38% active; inhibition, % at 12.5 µM; COP9 signalosome complex subunit 5 (Homo sapiens), Q92905;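 active means pattern-corrected inhibition above about 35%, with an unprinted fluorescence ratio check between 0.5 and 1.5, limit read from the data, passing the limit was not always enough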
Target sequence (Q92905 whole entry, looked up, one chain of several): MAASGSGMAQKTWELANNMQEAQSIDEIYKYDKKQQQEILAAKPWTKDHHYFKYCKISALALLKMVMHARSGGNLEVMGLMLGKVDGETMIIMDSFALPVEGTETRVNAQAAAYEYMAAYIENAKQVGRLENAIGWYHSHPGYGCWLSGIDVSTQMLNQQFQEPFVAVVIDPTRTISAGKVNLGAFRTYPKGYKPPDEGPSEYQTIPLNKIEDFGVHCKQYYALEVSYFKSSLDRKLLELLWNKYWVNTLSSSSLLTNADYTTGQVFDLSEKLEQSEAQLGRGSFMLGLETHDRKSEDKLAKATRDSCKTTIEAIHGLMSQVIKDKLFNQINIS
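Material: human Csn5 produced in HEK293T cells; Input: enzyme 0.24 nM; Reagent: SCFSkp2-Nedd8OG substrate at 10 nM final; Dosing: 12.5 µM compound; Incubation: 90 min reaction at room temperature; Detection: fluorescence polarization of the substrate; Evaluation: % inhibition of substrate cleavage by Csn5; Control set: substrate-only high control, full reaction low control.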
rCAG binder – binders of r(CAG) RNA repeats, primary screen, biochemical, fluorescence; r(CAG) RNA repeat, TO-PRO-1 dye displacement fluorescence; inhibition, % at 3 µM; 370,000 tested, 1.3% active; AID 651821, 2012;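 active means inhibition above the plate cutoff, the mean of all test compounds on that plate plus 3 SD, cut at about 35% in these data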;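 further: higher means more dye released from RNA so lower well fluorescence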
LEDGF integ inh – blockers of LEDGF/p75-dependent integrase strand transfer – biochemical, TR-FRET, high throughput, primary screen | HIV-1 integrase (with human LEDGF/p75) | TR-FRET IN-LEDGF/p75 DNA integration, Eu/Cy5 | inhibition, % at 3.7 µM | 370,000 tested, 0.64% active;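 active means inhibition above the screen-wide mean plus 3 SD, cut at about 13% in these data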;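 further: signal is the Cy5 over europium emission ratio at 671 and 618 nm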
rCAG bind conf – small molecules binding CAG repeat RNA – biochemical, fluorescence, confirmation | inhibition, % at 3 µM | r(CAG) RNA repeat, TO-PRO-1 dye displacement fluorescence | shares compounds with rCAG binder | 4,300 tested, 70% active | AID 652065, 2013;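 active means inhibition above a per-plate cutoff, the mean inhibition of sample wells plus 3 SD, cut at about 35% in these data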;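 further: loss of TO-PRO-1 fluorescence as compound displaces dye from 1x1 AA loop RNA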
DNA CAG counter – displacement of TO-PRO-1 from CAG DNA duplex, counter-screen for rCAG RNA repeat binder project, biochemical, fluorescence, TO-PRO-1 dye, d(CAG) DNA oligo | d(CAG) DNA oligo TO-PRO-1 dye displacement | shares compounds with rCAG binder | AID 652068, 2013 | inhibition, % at 3 µM | 4,300 tested, 94% active;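 active means inhibition above its plate's cutoff, the mean test-well inhibition plus 3 SD, cut at about 4.8% in these data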;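 further: hits displace the dye from DNA and so lower well fluorescence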
DNA CAG DR – inhibitors of DNA CAG/GTC TO-PRO-1 complex, dose response, counter-screen for rCAG RNA repeat binder project, biochemical, fluorescence, TO-PRO-1 dye | shares compounds with rCAG binder | DNA CAG/GTC duplex TO-PRO-1 dye displacement fluorescence | IC50, µM | 250 tested, 20% active | AID 686960, 2013; in the data active means IC50 below about 10 µM
Numbers stand for hits; n = inactive; x = not tested or not shown. Shown are actives, neighbours in structure and some others; about 3.1% of the full set was active somewhere.

SMILES | UHRF1 MBD2 ctr | MBD2 inh | ATG4B inhibitor | CSN deneddyl inh | rCAG binder | LEDGF integ inh | rCAG bind conf | DNA CAG counter | others
CSc1nsc(/C=C/Nc2ccc(F)cc2F)c1C#N | x | x | n | n | x | x | x | x
Cc1ccc(S(=O)(=O)NN=Cc2c(O)ccc3ccccc23)cc1 | n | n | x | n | 41 | n | 46 | 15
COc1cc(/C=N/Nc2ccc(Cl)c(C(=O)O)c2)ccc1OC(=O)c1ccccc1F | n | n | n | n | 66 | n | 80 | 47
Cc1ccc(C(=O)NC(C)C2CC3CCC2C3)cc1 (stereo unspecified) | n | n | n | n | n | n | x | x
CN(C)/C=N/S(=O)(=O)c1cccn1-c1ncc(C(F)(F)F)cc1Cl | n | n | n | n | n | n | x | x
Cc1ccc(C(=O)Nc2cccc(C(F)(F)F)c2)cc1NC(=O)c1c[nH]c2cc(C(F)(F)F)ccc2c1=O | n | n | n | n | n | n | x | x
CCN(CC)S(=O)(=O)c1ccc(N2CCOCC2)c(NS(=O)(=O)c2ccc(Cl)s2)c1 | n | n | x | n | 43.9 | n | 39.1 | 10.1
O=C(COC(=O)c1ccc(NS(=O)(=O)c2cccs2)cc1O)Nc1nc2ccccc2s1 | n | n | n | n | 73.2 | n | 63.6 | 29.1
C=CCN1C(=O)[C@@H](CC(=O)N2CCCCC2)[C@]2(C(=O)OCC)CCCCC/C=C/12 | n | n | x | x | n | n | x | x
COc1ccc(CN(C)C(=O)C2CCCN(c3nc4ccccc4o3)C2)cc1 (stereo unspecified) | n | n | x | x | n | n | x | x
Oc1ccc(C2Nc3cccc4cccc(c34)N2)c(O)c1 | n | n | n | n | 75.4 | n | 64.5 | 44.2
CN1C2=N[C@H](c3ccccc3)CC(=O)N2/C(=C\c2ccccc2)C1Cc1ccccc1 (stereo partly specified) | n | n | x | x | n | n | x | x
CCN(CC)S(=O)(=O)c1ccc(N/N=C/c2ccccc2OCC(=O)O)c([N+](=O)[O-])c1 | n | n | n | n | 75 | n | 75 | 36
CCN1C(=O)/C(=C\c2ccncc2)SC1=Nc1ccc(C)c(C)c1 | n | n | n | n | n | n | x | x
Cc1ccc(C(=O)C2C(c3ccc(-c4ccccc4[N+](=O)[O-])o3)NC(=O)NC2(O)C(F)(F)F)cc1 (stereo unspecified) | n | n | n | n | n | n | x | x
O=C(O)c1ccc(/C=C2\SC(=Nc3ccccc3)N(c3ccccc3)C2=O)cc1 | n | n | n | n | n | n | x | x
CCC(Sc1nc2ccsc2c(=O)n1Cc1ccc(C(=O)O)cc1)C(=O)Nc1ccc(Cl)cc1 (stereo unspecified) | n | n | x | n | 72 | n | 70 | 34 | DNA CAG DR=n
CC(C)=CCc1c2c(c3occ(-c4ccc(O)cc4)c(=O)c3c1O)C=CC(C)(C)O2 | n | n | n | n | 36 | n | n | 13
CCOc1cc(/C=C2\SC(=Nc3ccccc3)N(c3ccccc3)C2=O)ccc1OCC(=O)O | n | n | n | n | 65 | n | 71 | 30 | DNA CAG DR=n
COc1ccc(CN2C[C@]3(C=C4CCCCC4n4c(=O)n(-c5ccccc5)c(=O)n43)N(C(=O)OCc3ccccc3)C2=NC(=O)c2ccccc2)c(OC)c1 (stereo partly specified) | n | n | x | x | n | n | x | x
CCOC(=O)c1ccc(N2N=C(C)/C(=C/C=C/c3ccco3)C2=O)cc1 | n | n | n | n | n | n | x | x
CCOC(=O)/C(C#N)=N/Nc1ccc(S(=O)(=O)N2CCc3ccccc32)cc1 | n | n | n | n | 40 | n | 42 | 15
Cc1cc(N/N=C/c2ccc(O)c(C)c2O)nc(-c2ccccc2O)n1 | n | n | n | n | 62 | n | 53 | 24
O=C(O)CN1C(=O)/C(=C\c2cccc(OCc3ccccc3F)c2)SC1=S | n | n | n | n | 84 | n | 75 | 37
Cc1cccc2sc(N(CCCN(C)C)C(=O)c3sc4ccccc4c3Cl)nc12 | n | n | n | n | n | n | x | x
SMILES | UHRF1 MBD2 ctr | MBD2 inh | ATG4B inhibitor | CSN deneddyl inh | rCAG binder | LEDGF integ inh | rCAG bind conf | DNA CAG counter | others
Cc1ccc(C)c(NC(=O)Cn2nnc(-c3ccncc3)n2)c1 | n | n | x | x | n | n | x | x
COc1ccc(OC)c(/C=C2\Oc3cc(OCC(=O)N4CC(O)C[C@H]4C(=O)O)ccc3C2=O)c1 (stereo partly specified) | n | n | n | n | 42 | n | n | 5.9
COc1cc(/C=C2/C(=O)NN(c3ccc(Cl)c(Cl)c3)C2=O)cc([N+](=O)[O-])c1O | n | n | n | n | 98.9 | n | 65.9 | 23.4
COc1cc(CCN=Cc2cc(Cl)cc(Cl)c2O)c([N+](=O)[O-])cc1OC | n | n | x | n | n | n | x | x
CCOc1cc(/C=N/NC(=O)C(N)=O)cc(Br)c1O | n | n | n | n | 36 | n | n | n
Cc1ccc(NC(=O)Nc2cccc(Cl)c2)c(C(=O)O)c1 | n | n | n | n | 47 | n | n | n
CCCc1cc2c(OC(=O)CC)c(-c3ccc(C(=O)OCC)o3)c(=O)oc2cc1OC | 24 | n | n | n | 38 | n | n | 6.8
CCN(Cc1ccccc1)S(=O)(=O)c1cc(C(=O)OC)n(C)c1 | n | n | n | n | n | n | x | x
O=C(NCc1ccccc1)N1CCC(c2nc3ccc(Cl)cc3[nH]2)CC1 | n | n | x | x | n | n | x | x
Oc1ccccc1/C=N/n1c(-c2ccccc2)n[nH]c1=S | n | n | n | n | n | n | x | x
COc1cccc(OCc2cc(/C=N/Nc3ccc(C(=O)O)cc3)ccc2OC)c1 | n | n | n | n | 64 | n | 74 | 37

Assay outcomes as filed in PubChem.
